Screening results: PubChem, The Scripps Research Institute Molecular Screening Center
Sampled rows, rich in hits. Any-hit rate of the full collection: about 1.8%.
NPY-Y1 antag – NPY-Y1 (human) receptor antagonism | P25929 | HEK293-CNG Y1 cells, membrane potential fluorescence; NPY at EC95, then isoproterenol | inhibition, % at 3.6 µM | 1% of 200,000 active | AID 1040;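 active means inhibition above the campaign mean inhibition of all tested compounds plus 3 SD, cut at about 20% in these data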;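 further: 0% = DMSO wells given NPY plus isoproterenol and 100% = isoproterenol alone without NPY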
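Material: HEK293 cells with Y1 receptor plus CNG channel; times: compound incubation 1 h at room temperature, readout 45 min post-stimulation; signal: fluorescence, membrane potential probe; read-out basis: fluorescence ratio normalized to % inhibition between controls; benchmarks: full-block control isoproterenol-only wells, zero-block control NPY plus isoproterenol wells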
NPY-Y2 PAM-ag – potentiators or agonists of human neuropeptide Y receptor Y2 | P49146 | cells expressing NPY-Y2, potentiator/agonist read-out | activation, % at 3.6 µM | 0.45% of 220,000 active; in the data active means activation above about 27%;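 further: cells stimulated with NPY near EC25 plus isoproterenol at EC100; 0% = vehicle plus submaximal agonist and 100% = vehicle plus saturating agonist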
Target sequence (P49146 whole entry, looked up): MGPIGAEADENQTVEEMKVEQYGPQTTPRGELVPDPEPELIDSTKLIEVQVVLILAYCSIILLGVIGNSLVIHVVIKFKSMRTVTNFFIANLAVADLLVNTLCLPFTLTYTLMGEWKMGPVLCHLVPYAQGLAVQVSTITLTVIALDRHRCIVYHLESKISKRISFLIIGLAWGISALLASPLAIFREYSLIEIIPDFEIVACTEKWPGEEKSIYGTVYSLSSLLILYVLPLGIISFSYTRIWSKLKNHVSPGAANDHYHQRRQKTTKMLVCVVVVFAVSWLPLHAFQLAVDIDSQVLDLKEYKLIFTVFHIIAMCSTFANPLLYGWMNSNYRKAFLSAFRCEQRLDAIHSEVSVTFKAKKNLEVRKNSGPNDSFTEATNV
NPY-Y1 PAM-ag – potentiates or activates human NPY-Y1 receptor. P25929. NPY-Y1 expressing cells, potentiator/agonist activation. activation, % at 3.6 µM. 0.37% of 220,000 active. AID 1304; in the data active means activation above about 33%, passing the limit was not always enough;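 further: cells stimulated with NPY at EC10 then isoproterenol at EC100; 0% = low agonist plus stimulus and 100% = saturating agonist plus stimulus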
NPY-Y2 antag – NPY-Y2 (human) receptor antagonism; 0.99% of 140,000 active; NPY-Y2 expressing cells, antagonist mode; inhibition, % at 2.7 µM; P49146;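 further: 0% = vehicle with agonist challenge and 100% = reference antagonist with challenge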
NPY1 antag conf – human NPY-Y1 antagonism, confirmation. inhibition, % at 3.6 µM. 21% of 1,200 active. HEK293-CNG NPY-Y1, membrane potential fluorescence, cAMP; NPY challenge against isoproterenol-raised cAMP. shares compounds with NPY-Y1 antag; in the data active means inhibition above about 20%;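 further: 0% = vehicle with agonist plus stimulus and 100% = stimulus alone without agonist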
NPY-Y2 antag ct – counter-screen for NPY-Y1 antagonists: human NPY-Y2 antagonism; shares compounds with NPY-Y1 antag; HEK293 NPY-Y2 CNG membrane potential fluorescence; cells given NPY, then isoproterenol; inhibition, % at 3.6 µM; 28% of 1,200 active; AID 1255;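 further: 0% = DMSO with agonist challenge and 100% = reference antagonist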
Numbers without * were called inactive; / = no result shown; ! = repeats disagree. Unless noted, no stated cut-off is given here; in the data, active means inhibition above about 17%; inactive means the rest.

SMILES	NPY-Y1 antag	NPY-Y2 PAM-ag	NPY-Y1 PAM-ag	NPY-Y2 antag	NPY1 antag conf	NPY-Y2 antag ct
CCN1/C(=C/C(C)=C/c2sc3ccccc3[n+]2CC)Sc2ccccc21	106*	4	-12	/	79*	53*
O=C(Nc1ccc([N+](=O)[O-])cc1)Nc1ccc(OC(F)F)c(Cl)c1	-10	18	10	0	/	/
COc1ccc(CC2(CO)CCN(Cc3cccc(OC)c3OC)CC2)cc1	7	-12	-10	/	/	/
Cc1cc(C)c(S(=O)(=O)NCC(=O)NCc2ccccn2)c(C)c1	4	6	0	/	/	/
CCOC(=O)c1ccc2c(c1)N(CC#N)C(=O)C(C)(C)O2	-4	-3	-8	/	/	/
Clc1cccc(Cl)c1CSc1cc2c(nn1)-c1ccccc1CC2	-2	-5	-10	1	/	/
Cc1cc(C)c(C)c(S(=O)(=O)NC(C)C(=O)O)c1C (stereo not given)	/	14	7	/	/	/
COC(=O)Nc1ccc(S(=O)(=O)Nc2ccc(C)cc2)cc1	0	14	21	-4	/	/
CCC(C)(C)n1nnnc1C(c1cccnc1)N1CCN(c2cccc(C(F)(F)F)c2)CC1 (stereo not given)	25*	-7	2	17	14	8
CC(C)CC(c1nnnn1C1CCCC1)N1CCN(c2ccccc2F)CC1 (stereo not given)	27*	-2	-10	14	24*	12
O=C(c1sc2cc([N+](=O)[O-])ccc2c1Cl)N1CCOCC1	-4	11	13	1	/	/
CCCC[n+]1c(-c2ccc(Cl)cc2Cl)csc1Nc1ccccc1	17	15	-10	3	/	/
CC1CCN(C(=O)CSc2nc3ccccc3c(=O)n2Cc2ccc3c(c2)OCO3)CC1	21*	-20	-43	12	4	6
CCOc1cc(/C=C2\CCC/C(=C\c3cc(Cl)c(O)c(OCC)c3)C2=O)cc(Cl)c1O	44*	-44	-55	16	45*	44*
COc1ccc(CCN(Cc2ccccn2)C(=S)Nc2ccccc2Cl)cc1OC	28*	-3	-8	/	18	8
O=C(CSc1nnc(COc2ccccc2)n1Cc1ccco1)c1ccc(F)cc1	20*	-20	-20	17	4	7
N#CC(C#N)C(c1ccsc1)c1c(-c2ccccc2)[nH][nH]c1=O (stereo not given)	24*	8	-17	10	34*	34*
Clc1ccc(-c2csc(Nc3ccccc3)[n+]2Cc2ccco2)c(Cl)c1	32*	-10	-6	/	23*	12
CN(C)CCNC(=O)c1sc2cccc(F)c2c1Cl	33*	-6	-22	/	3	8
CC(C)CC(=O)N1CCN(S(=O)(=O)c2ccc3ccccc3c2)CC1	-1	5	9	6	/	/
COC(=O)c1c(NC(=O)CN2CCCC(C)C2)c2c(C)cccc2n1C (stereo not given)	32*	-17	-16	13	6	4
CN(C)S(=O)(=O)c1cc(NC(=O)CN2CCCc3ccccc32)ccc1Cl	71*	8	19	/	1	3
CCN=c1scc(-c2cccs2)n1/N=C/c1cc(OC)ccc1O	-1	-1	-14	4	/	/
COc1cccc(Cn2cc(N)cn2)c1	1	16	22	/	/	/
COc1cc2c(cc1OC)CN(c1nc(CN3CCOCC3)nc3sc4c(c13)CCCC4)CC2	2	-14	-52	4	/	/
SMILES	NPY-Y1 antag	NPY-Y2 PAM-ag	NPY-Y1 PAM-ag	NPY-Y2 antag	NPY1 antag conf	NPY-Y2 antag ct
Cc1ccc(NC(=S)NNC(=S)Nc2ccc(C)cc2C)cc1	22*	-41	-3	/	10	17*
O=C(/C=C/c1ccccc1)Nc1cccc(S(=O)(=O)Nc2ccccc2F)c1	-4	0	1	2	/	/
O=c1[nH]nc(CNc2ccc(Cl)cc2Cl)c2ccccc12	24*	-13	-35	/	16	25*
CCCCCCOC(=O)C(C#N)c1nc2ccccc2nc1N1CCN(CC)CC1 (stereo not given)	5	19	4	7	/	/
CCN1CCN(c2nc(-c3ccccc3)nc3ccccc23)CC1	21*	1	-36	5	10	6
COc1ccc(OCC(=O)N/N=C/C=C/c2ccccc2)cc1	23*	-16	-15	9	6	11
CCC1=C/C(=C/c2sc3ccccc3[n+]2CC)CC(C)(C)C1	6	18	-4	/	/	/
O=C(CSc1nnc(-c2cccs2)o1)c1cccs1	8	-5	14	3	/	/
COc1ccc(/C=N/Nc2snc(SC)c2C#N)cc1OC	-3	8	24	-2	/	/
CN(C)CCNC(=O)COc1ccc(Cl)cc1Cl	-8	-11	-17	5	/	/
O=c1cc(CN2CCN(S(=O)(=O)c3ccccc3[N+](=O)[O-])CC2)nc2sccn12	-3	-3	-7	/	/	/
COc1cccc(Oc2cn[nH]c2-c2ccc(O)cc2O)c1	153*	15	-22	7	61*	4
CCOC(=O)CSc1nc(-c2ccccc2)nc2ccc(F)cc12	23*	-16	-13	13	10	10
O=C(c1ccc2c(c1)OCO2)N(CC1CCCO1)C1(C(=O)NC2CCCC2)CCCCC1 (stereo not given)	30*	1	-2	16	13	8
CCOC(=O)c1c(NC(=O)c2ccco2)n(C2CCCCC2)c2nc3ccccc3nc12	25*	8	3	10	-3	-2
Cc1ccc(SCCC(=O)OCn2nnc3ccccc3c2=O)cc1	23*	-14	-2	/	14	15
NCCOc1ccc(C23CC4CC(CC(C4)C2)C3)cc1	22*	-14	-34	/	21*	35*
COCCN(CC(=O)NC1CCCCC1)C(=O)CSc1nc2ccccc2o1	4	-11	-4	1	/	/
O=C(NCc1ccc2c(c1)OCO2)c1cc(-c2ccccc2)on1	0	5	-36	8	/	/
Cc1ccc(C(=O)N2CCN(c3ccc(NC(=S)NC(=O)c4cccs4)cc3)CC2)cc1	-2	10	8	/	/	/
CCN(CC(O)COc1ccc(OCC(O)CN(CC)C2CCCCC2)cc1)C1CCCCC1 (stereo not given)	22*	-11	-53	10	6	32*
CN(CCC#N)C(=S)NC(=O)c1ccc(S(=O)(=O)N2CCOCC2)cc1	46*	4	10	/	0	0
COc1cc(CNCCCN2CCOCC2)c(Br)cc1OCC(=O)Nc1ccccc1C	11	0	-11	/	/	/
N=C1C(c2ccccc2)=C(O)CN1NC(=O)c1ccc(Cl)cc1	-3	6	15	/	/	/
Clc1ccc(SCCOCCN2CCc3ccccc3C2)cc1	23*	-5	-23	/	15	12
O=C(Nc1cccc(C(F)(F)F)c1)/C(=C/c1ccco1)NC(=O)c1cccs1	90*	-5	9	1	-1	-2
CCc1nc(N[C@H](C(=O)O)C(C)C)c2oc3ccccc3c2n1	/	-22	-49	/	/	/
